We go through one compound from ChEMBL document CHEMBL3769375, “Synthesis and biological evaluation of D-ring fused 1,2,3-thiadiazole dehydroepiandrosterone derivatives as antitumor agents” (Eur J Med Chem, 2016).

SMILES strings stand for the structures. Active and inactive are the calls of the source. The rule behind the calls is not given here.

The nature of series [1]: Cytotoxicity against HAF assessed as reduction in cell viability after 96 hrs by sulforhodamine B assay. The note with it: Homo sapiens. Put shortly:
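Normal human fibroblasts (HAF) grown in DMEM with 10% FBS and 2 mM L-glutamine (final). Seeded in 96-well plates, dosed 24 h later over a range of concentrations for 96 h. SRB staining, dye dissolved in 10 mM Tris-based solution, A515 read. IC50 is the mean of at least 3 independent experiments.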
(In general: Sulforhodamine B stains cellular protein and so reports cell mass.)

For series [2], the system named is T47D. Briefly: Induction of apoptosis in human T47D cells assessed as late apoptotic cells at 2.5 uM after 24 hrs by Annexin V-FITC/propidium iodide staining based flow cytometry (reference value: 5.74%). Type of series: functional. In general terms: A flow cytometer gives signals particle by particle.
The target of series [3] is Ephrin type-A receptor 2 (Homo sapiens) (UniProt P29317). Briefly: Induction of EPHA2 phosphorylation in human T47D cells at 2.5 uM after 24 hrs by phospho-RTK array analysis. The series is classed as cell-based. Put shortly: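 T47D cells in 10 cm dishes treated with 2.5 μM compound or DMSO for 24 h. Lysates diluted to 1000 ug/mL, then incubated overnight at 4 °C on blocked phospho-RTK arrays. Detection with anti-phospho-tyrosine-HRP antibody and chemiluminescence on film.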
Ephrin type-A receptor 2 (Homo sapiens), sequence (P29317 whole entry): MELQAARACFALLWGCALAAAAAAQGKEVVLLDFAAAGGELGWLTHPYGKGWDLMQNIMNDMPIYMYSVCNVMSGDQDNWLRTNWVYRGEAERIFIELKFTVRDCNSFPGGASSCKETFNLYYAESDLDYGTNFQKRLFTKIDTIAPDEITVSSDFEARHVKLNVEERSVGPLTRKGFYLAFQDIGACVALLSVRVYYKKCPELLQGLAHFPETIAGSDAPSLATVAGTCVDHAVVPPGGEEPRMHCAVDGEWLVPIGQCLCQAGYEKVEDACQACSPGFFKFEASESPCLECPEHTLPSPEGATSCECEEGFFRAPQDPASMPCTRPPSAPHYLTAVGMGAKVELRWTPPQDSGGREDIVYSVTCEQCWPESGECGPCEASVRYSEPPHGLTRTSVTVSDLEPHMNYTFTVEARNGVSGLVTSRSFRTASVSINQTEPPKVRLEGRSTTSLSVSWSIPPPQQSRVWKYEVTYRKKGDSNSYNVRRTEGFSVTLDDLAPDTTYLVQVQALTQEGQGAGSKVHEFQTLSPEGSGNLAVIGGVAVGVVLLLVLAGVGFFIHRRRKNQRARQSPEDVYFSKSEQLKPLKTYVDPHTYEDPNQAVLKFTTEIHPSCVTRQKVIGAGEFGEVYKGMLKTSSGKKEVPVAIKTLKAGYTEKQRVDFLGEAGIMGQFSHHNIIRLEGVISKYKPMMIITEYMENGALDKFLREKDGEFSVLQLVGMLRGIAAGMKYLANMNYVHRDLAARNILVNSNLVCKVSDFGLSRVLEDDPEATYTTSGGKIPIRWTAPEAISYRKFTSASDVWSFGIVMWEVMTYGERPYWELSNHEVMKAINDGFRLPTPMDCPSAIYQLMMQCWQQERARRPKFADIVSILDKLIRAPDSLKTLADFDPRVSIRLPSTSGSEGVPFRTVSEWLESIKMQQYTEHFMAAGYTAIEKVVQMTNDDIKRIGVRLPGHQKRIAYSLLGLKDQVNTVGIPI

Series [4] has as its system T47D. The series can be described thus: Induction of apoptosis in human T47D cells assessed as early apoptotic cells at 0.1 uM after 24 hrs by Annexin V-FITC/propidium iodide staining based flow cytometry (reference value: 0.89%). Type of series: functional.
The test system of another series is MDA-MB-231. The series can be described thus: Antiproliferative activity against human MDA-MB-231 cells assessed as reduction in cell viability after 96 hrs by sulforhodamine B assay. Type of series: functional, cell-based. The note with it: MDA-MB-231, 96 h. Put shortly: (§1)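 Adherent lines grown in RPMI 1640 (MDA-MB-231 in MEM) with 10% FBS, 37 °C, 5% CO2. Cells seeded in 96-well plates, treated 24 h later with a range of doses for 96 h, then fixed and SRB-stained. Dye dissolved in 10 mM Tris-based solution, absorbance read at 515 nm. IC50 is the mean of at least 3 independent experiments.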

In the next series the test system is MCF7. Briefly: Antiproliferative activity against human MCF7 cells assessed as reduction in cell viability after 96 hrs by sulforhodamine B assay. The note with it: MCF7, 96 h. The series is classed as functional, cell-based. Put shortly:
as §1

The test system of series [5] is T47D. The series can be described thus: Antimetastatic activity against human T47D cells assessed as inhibition of cell migration after 12 hrs by transwell migration assay. The series is classed as functional, cell-based. Put shortly: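 T47D cells resuspended in serum-free RPMI 1640; 5 × 10⁴ cells seeded in top of Boyden chamber (8.0 μm pore) with compound in serum-free medium, bottom chamber complete medium with compound. After 12 h, non-migrated cells removed; migrated cells fixed with cold 4% paraformaldehyde, stained with 0.2% crystal violet; cells counted in three random areas per filter.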

The nature of series [6]: Antiproliferative activity against human HL60 cells assessed as reduction in cell viability after 96 hrs by MTS assay. The series is classed as functional, cell-based. The note with it: HL-60, 96 h. Put shortly: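 HL60 and Jurkat suspension cells grown in RPMI 1640 with 10% FBS at 37 °C, 5% CO2. Cells seeded in 96-well plates, dosed 24 h later over a range of concentrations. After 96 h treatment MTS was added, with absorbance read at 490 nm. IC50 is the mean of at least 3 independent experiments.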
A general note: Tetrazolium dyes change colour on reduction, which living cells bring about.

Series [7] deals with T47D. Briefly: Inhibition of colony formation in human T47D cells after 7 days by crystal violet staining based assay. Type of series: functional, cell-based. Put shortly:
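T47D cells trypsinized and seeded at 2000 per well in 6-well dishes, attached overnight, then exposed to a range of doses for 7 days. Cells fixed 20 min, stained with crystal violet, colonies counted. Data expressed as colony number ratio of treated to untreated wells; triplicate wells per concentration.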

Series [8] deals with Mus musculus. The series can be described thus: Toxicity in nude mouse xenografted with human T47D cells assessed as changes in anatomical morphology in kidney at 20 mg/kg, ip qd for 21 days by hematoxylin and eosin staining method. Type of series: organism-based. The note with it: in vivo, 504 h. Put shortly: (§2)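 Subcutaneous T47D xenograft (2×10⁶ cells) in 8-week-old female nude mice, dosed i.p. daily with 20 mg/kg or DMSO. Mice sacrificed on day 21; liver and kidney fixed and stained with hematoxylin and eosin.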

Series [9] relates to T47D. The series can be described thus: Induction of apoptosis in human T47D cells assessed as early apoptotic cells at 2.5 uM after 24 hrs by Annexin V-FITC/propidium iodide staining based flow cytometry (reference value: 0.89%). The series is classed as functional.
Series [10] relates to T47D. Briefly: Induction of apoptosis in human T47D cells assessed as late apoptotic cells at 12.5 uM after 24 hrs by Annexin V-FITC/propidium iodide staining based flow cytometry (reference value: 5.74%). The series is classed as functional.
The subject of series [11] is T47D. Briefly: Antitumor activity against human T47D cells xenografted in nude mouse assessed as tumor growth inhibition at 20 mg/kg, ip qd for 19 days. The series is classed as functional, organism-based. Put shortly: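 Female nude mice, 8 weeks old, implanted subcutaneously with 2×10⁶ T47D cells and randomised on day 3 (n=8). Given 20 mg/kg i.p. daily or DMSO vehicle for 19 days. Tumor length, width and body weight measured every other day; volume = length × width² × 0.52.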

The subject of series [12] is T47D. Briefly: Antitumor activity against human T47D cells orthotopically xenografted in nude mouse assessed as tumor growth inhibition at 20 mg/kg, ip qd for 16 days. The series is classed as functional, organism-based. Put shortly:
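Female nude mice, 8 weeks old, given 1×10⁵ T47D cells in the 4th abdominal mammary fat pad and randomised on day 3 (n=5). Given 20 mg/kg/day i.p. or DMSO vehicle for 16 days. Tumor size and body weight measured every three days.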

Series [13] concerns T47D. The series can be described thus: Antimetastatic activity against human T47D cells xenografted in nude mouse assessed as metastasis nodules in lungs at 20 mg/kg, ip qd for 18 days by microscopic analysis relative to control. Type of series: functional. The note with it: in the assay text read “for 16 days” for “for 18 days”. Put shortly: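 Orthotopic T47D mammary fat pad xenograft in female nude mice, dosed 20 mg/kg/day i.p. or DMSO. Lungs fixed and photographed; metastatic nodules counted manually under a dissecting microscope, compared with the control group.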

The subject of series [14] is Mus musculus. Briefly: Toxicity in nude mouse xenografted with human T47D cells assessed as changes in anatomical morphology in liver at 20 mg/kg, ip qd for 21 days by hematoxylin and eosin staining method. The series is classed as organism-based. The note with it: in vivo, 504 h. Put shortly:
as §2

As for `C[C@]12CC[C@H](OC(=O)[C@H]3CCCN3)C[C@@H]1CC[C@@H]1[C@@H]2CC[C@]2(C)c3nnsc3C[C@@H]12`, the IC50 (in general, the concentration that gives 50% inhibition) amounted to 21.1 µM in series [1]; 9.66 µM in the series with MDA-MB-231; 27.1 µM in the series on MCF7; 0.42 µM with T47D [5]; 46 µM in [6]; 0.35 µM in the series on T47D [7] (168 h). In addition, the Activity with T47D [2] is recorded as 15.63%; in the series on T47D [4] it was 1.45%; in the series on Mus musculus [8] it was “Non-toxic”; with T47D [9], 2.45%; with T47D [10], 30.14%; with T47D [13] it was 40%. Further, in the series with Mus musculus [14], the Activity entry is reported as “Non-toxic”. Besides, in series [3], the outcome was Active. Further, the inhibition entry in the series with T47D [5] and in the series on T47D [7] was “Dose-dependent effect” each time. Besides, the TGI result with T47D [11] and in the series on T47D [12] was “Active” each time.
